Activity calls are given as the source filed them. The calls are words filed in the database; no cut-off is given here.
Experiments:
[1] = tested on: T47D; experiment: Inhibition of mitochondrial ETC complex 1 in human T47D cells assessed as inhibition of oxygen consumption after 5 to 10 mins by Clarke-type electrode analysis; type: cell-based
Procedure, shortened: (§1)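 For acute exposure, intact T47D cells received compound at 3, 10 or 30 μM for 5–10 min. Oxygen consumption was then measured with a Clarke-type electrode, with rotenone at 1–100 nM as control. Results are % inhibition of the untreated rate, averaged over two independent experiments with deviation from the average.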

[2] = tested on: T47D; experiment: Inhibition of mitochondrial ETC complex 2 in human digitonin-permeabalized T47D cells assessed as inhibition of succinate-initiated respiration at 30 uM after 2 hrs by Clarke-type electrode analysis; type: cell-based
[3] = molecular target: Mitochondrial complex I (NADH dehydrogenase); experiment: Inhibition of mitochondrial ETC complex 1 in human T47D cells assessed as inhibition of 1% O2-induced HIF1 activation incubated for 30 mins prior to 1% O2-challenge measured after 16 hrs by luciferase reporter assay; type: cell-based
Procedure, shortened: (§2)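 pHRE-luc reporter transfected T47D cells were exposed for 16 h to hypoxia (1% O2) or to chemical hypoxia (10 μM 1,10-phenanthroline) in the presence of compound. The highest concentration tested was 30 μM. Luciferase signal was expressed as % inhibition of the induced control. IC50 and 95% CI came from one representative concentration-response experiment run in triplicate. Cycloheximide at 10 μM served as control.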

[4] = tested on: T47D; experiment: Antiproliferative activity against human T47D cells at 1 to 10 uM after 48 hrs by SRB assay; type: functional, cell-based
Procedure, shortened: (§3)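 T47D or MDA-MB-231 breast tumor cells were exposed to 1, 3, 10 and 30 μM for 48 h or 144 h (6 d). For the 6 d exposure, medium was replaced after 3 days with fresh medium containing compound. Stocks were 4 mM in 2-propanol, with final solvent below 0.75%. Viability was measured by sulforhodamine B and expressed as % inhibition of the untreated control: [1−(OD treated/OD control)]×100.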

[5] = tested on: T47D; experiment: Inhibition of mitochondrial ETC complex 1 in human T47D cells assessed as inhibition of oxygen consumption at 30 uM after 5 to 10 mins by Clarke-type electrode analysis; type: cell-based; procedure, shortened: as §1
[6] = tested on: MDA-MB-231; experiment: Antiproliferative activity against human MDA-MB-231 cells at 1 to 10 uM after 48 hrs by SRB assay; type: functional, cell-based; procedure, shortened: as §3
[7] = tested on: T47D; experiment: Inhibition of mitochondrial ETC complex 1 in human digitonin-permeabalized T47D cells assessed as inhibition of malate/pyruvate-initiated respiration at 30 uM after 2 hrs by Clarke-type electrode analysis in presence of succinate; type: cell-based
[8] = molecular target: Mitochondrial complex I (NADH dehydrogenase); experiment: Inhibition of mitochondrial ETC complex 1 in human T47D cells assessed as inhibition of 1,10-phenanthroline-induced HIF1 activation incubated for 30 mins prior to 1,10-phenanthroline-challenge measured after 16 hrs by luciferase reporter assay; type: cell-based; procedure, shortened: as §2
[9] = tested on: T47D; experiment: Inhibition of mitochondrial ETC complex 1 in human digitonin-permeabalized T47D cells assessed as inhibition of malate/pyruvate-initiated respiration at 30 uM after 2 hrs by Clarke-type electrode analysis; type: cell-based
[10] = tested on: T47D; experiment: Inhibition of mitochondrial ETC complex 4 in human digitonin-permeabalized T47D cells assessed as inhibition of ascorbate/TMPD-initiated respiration at 30 uM after 2 hrs by Clarke-type electrode analysis in presence of antimycin A; type: cell-based
[11] = tested on: T47D; experiment: Inhibition of mitochondrial ETC complex 4 in human digitonin-permeabalized T47D cells assessed as inhibition of ascorbate/TMPD-initiated respiration at 10 uM after 2 hrs by Clarke-type electrode analysis in presence of antimycin A; type: cell-based
Procedure, shortened: (§4)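 T47D cells were pretreated for 2 h with 10 μM compound (rotenone control 0.01 μM), then detached, washed and permeabilized with digitonin. Substrates and inhibitors were added in sequence while O2 uptake was followed by Clarke electrode. Respiration was started with malate/pyruvate (complex I) or succinate (complex II). Antimycin A then blocked complex III, and TMPD/ascorbate re-initiated respiration via complex IV. Rates were normalized to the untreated control.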

[12] = tested on: T47D; experiment: Inhibition of mitochondrial ETC complex 1 in human digitonin-permeabalized T47D cells assessed as inhibition of malate/pyruvate-initiated respiration at 10 uM after 2 hrs by Clarke-type electrode analysis; type: cell-based; procedure, shortened: as §4
[13] = tested on: MDA-MB-231; experiment: Antiproliferative activity against human MDA-MB-231 cells at 1 to 30 uM after 144 hrs by SRB assay; type: functional, cell-based; procedure, shortened: as §3
[14] = tested on: T47D; experiment: Inhibition of mitochondrial ETC complex 1 in human T47D cells assessed as inhibition of oxygen consumption at 10 uM after 10 mins by Clarke-type electrode analysis; type: cell-based; procedure, shortened: as §1
[15] = tested on: T47D; experiment: Inhibition of mitochondrial ETC complex 1 in human T47D cells assessed as inhibition of oxygen consumption at 10 uM after 2 hrs by Clarke-type electrode analysis; type: cell-based
Procedure, shortened: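 T47D cells were pretreated with 10 μM compound, or 0.01 μM rotenone, for 2 h. Cells were then detached and washed, and the oxygen consumption rate was measured with a Clarke-type electrode. Results are % inhibition relative to untreated controls.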

[16] = tested on: T47D; experiment: Antiproliferative activity against human T47D cells at 1 to 30 uM after 144 hrs by SRB assay; type: functional, cell-based; procedure, shortened: as §3
[17] = tested on: T47D; experiment: Inhibition of mitochondrial ETC complex 2 in human digitonin-permeabalized T47D cells assessed as inhibition of succinate-initiated respiration at 10 uM after 2 hrs by Clarke-type electrode analysis; type: cell-based; procedure, shortened: as §4
[18] = tested on: MDA-MB-231; experiment: Antiproliferative activity against human MDA-MB-231 cells at 30 uM after 48 hrs by SRB assay; type: functional, cell-based; procedure, shortened: as §3
[19] = tested on: T47D; experiment: Antiproliferative activity against human T47D cells at 30 uM after 48 hrs by SRB assay; type: functional, cell-based; procedure, shortened: as §3

Compound | inhibition [1] | inhibition [2] | IC50 [3] | Activity [4] | inhibition [5] | Activity [6] | inhibition [7] | IC50 [8] | inhibition [9] | inhibition [10] | inhibition [11] | inhibition [12] | Activity [13] | inhibition [14] | inhibition [15] | Activity [16] | inhibition [17] | Activity [18] | Activity [19]
CC(C)=CCC/C(C)=C/COc1ccc2ccc(=O)oc2c1 [AURAPTENE] | Dose-dependent effect | inactive | 10.2 µM | Active | 30% | Active | inactive | 18.8 µM | Active | inactive |  |  |  |  |  |  |  |  | 
CC(C)=CCOc1ccc(CCNC(=O)/C=C/c2ccccc2)cc1 [DEHYDROMARMELINE] |  | inactive | 15.1 µM |  | 70% |  | inactive | > 30 µM | Active | inactive |  |  |  |  |  |  |  |  | 
CCCCC/C=C\C/C=C\CCCCCCCC(=O)O[C@H](CC/C(C)=C/COc1ccc2ccc(=O)oc2c1)C(C)(C)O [R-(+)-MARMIN-6'-LINOLEATE] |  |  | 0.92 µM | Active | 25% | Active |  | 2.35 µM |  |  | inactive | 68% | Active | 6% | 62% | Active | 41% |  | 
CCCCCCCC(=O)O[C@H](CC/C(C)=C/COc1ccc2ccc(=O)oc2c1)C(C)(C)O [R-(+)-MARMIN-6'-OCTANOATE] | Dose-dependent effect |  | 3.08 µM | Active | 30% | Active |  | 3.71 µM |  |  | inactive |  | Active | 28% | 39% | Active |  | Active | Active
CCCCCCCCCCCCCCCC(=O)O[C@H](CC/C(C)=C/COc1ccc2ccc(=O)oc2c1)C(C)(C)O [R-(+)-MARMIN-6'-PALMITATE] |  |  | > 30 µM | Active | 20% | Active |  | > 30 µM |  |  |  |  |  |  |  |  |  |  | 
CCCCCCCCCCC(=O)O[C@H](CC/C(C)=C/COc1ccc2ccc(=O)oc2c1)C(C)(C)O [R-(+)-MARMIN-6'-UNDECANOATE] | Dose-dependent effect |  | 0.87 µM | Active | 30% | Active |  | 3.67 µM |  |  |  |  | Active |  |  | Active |  | Active | Active
C/C(=C\COc1ccc2ccc(=O)oc2c1)CC[C@@H](O)C(C)(C)O [R-(+)-MARMIN] |  |  | > 30 µM | Active | 20% | Active |  | > 30 µM |  |  |  |  |  |  |  |  |  |  | 

— ChEMBL document CHEMBL2346643, “Semisynthetic studies identify mitochondria poisons from botanical dietary supplements--geranyloxycoumarins from Aegle marmelos” (Bioorg Med Chem, 2013)
